# Results from ChEMBL document CHEMBL3351998, “Discovery of potent and specific dihydroisoxazole inhibitors of human transglutaminase 2” (J Med Chem, 2014).
# Key:
# [1] = biological target: T1, Protein-glutamine gamma-glutamyltransferase 2 (Mus musculus) (UniProt P21981); test: Inhibition of mouse transglutaminase 2 using ((benzyloxy)carbony l)-L-glutaminylglycine peptide substrate assessed as Kinh/Ki ratio by GDH coupled assay
# T1 sequence (whole entry): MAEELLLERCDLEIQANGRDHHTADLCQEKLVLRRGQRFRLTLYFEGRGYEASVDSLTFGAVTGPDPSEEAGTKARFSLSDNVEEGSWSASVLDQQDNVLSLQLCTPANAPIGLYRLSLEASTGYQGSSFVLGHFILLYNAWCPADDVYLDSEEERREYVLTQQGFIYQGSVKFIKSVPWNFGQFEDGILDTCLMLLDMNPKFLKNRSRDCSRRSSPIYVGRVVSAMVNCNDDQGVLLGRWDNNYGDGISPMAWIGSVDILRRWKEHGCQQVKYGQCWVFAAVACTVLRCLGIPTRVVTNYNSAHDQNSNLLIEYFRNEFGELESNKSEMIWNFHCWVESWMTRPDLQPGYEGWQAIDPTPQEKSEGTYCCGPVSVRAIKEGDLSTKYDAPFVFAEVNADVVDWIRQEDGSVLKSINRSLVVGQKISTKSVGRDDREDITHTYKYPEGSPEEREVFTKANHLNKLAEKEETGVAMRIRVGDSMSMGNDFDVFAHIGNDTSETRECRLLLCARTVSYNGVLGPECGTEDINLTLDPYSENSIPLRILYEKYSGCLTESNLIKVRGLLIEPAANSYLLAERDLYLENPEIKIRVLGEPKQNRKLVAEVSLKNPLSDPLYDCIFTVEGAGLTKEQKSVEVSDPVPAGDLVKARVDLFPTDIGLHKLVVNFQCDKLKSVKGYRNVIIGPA
# Summary of the method: (§1)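 Human TG2 (V224G variant) or codon-optimized murine TG2, E. coli-expressed, final ~0.34 and 0.22 μM respectively. Buffer: 200 mM MOPS pH 7.2, 5 mM CaCl2, 10 mM α-ketoglutarate, 300 μM NADH, 36 U/mL bovine GDH. Z-Gln-Gly at 10/20 mM. Inhibitors typically at 100/33.3/11.1/3.7 μM, 1% DMSO, added after ≥5 min pre-equilibration. A340 progress curves fitted to exponential decay; kinh/Ki from irreversible inhibition model.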
# [2] = biological target: T2, Coagulation factor XIII A chain (Homo sapiens) (UniProt P00488); test: Inhibition of human factor 13a using QEQVSPLSLLK peptide substrate assessed as Kinh/Ki ratio by GDH coupled assay
# T2 sequence (whole entry): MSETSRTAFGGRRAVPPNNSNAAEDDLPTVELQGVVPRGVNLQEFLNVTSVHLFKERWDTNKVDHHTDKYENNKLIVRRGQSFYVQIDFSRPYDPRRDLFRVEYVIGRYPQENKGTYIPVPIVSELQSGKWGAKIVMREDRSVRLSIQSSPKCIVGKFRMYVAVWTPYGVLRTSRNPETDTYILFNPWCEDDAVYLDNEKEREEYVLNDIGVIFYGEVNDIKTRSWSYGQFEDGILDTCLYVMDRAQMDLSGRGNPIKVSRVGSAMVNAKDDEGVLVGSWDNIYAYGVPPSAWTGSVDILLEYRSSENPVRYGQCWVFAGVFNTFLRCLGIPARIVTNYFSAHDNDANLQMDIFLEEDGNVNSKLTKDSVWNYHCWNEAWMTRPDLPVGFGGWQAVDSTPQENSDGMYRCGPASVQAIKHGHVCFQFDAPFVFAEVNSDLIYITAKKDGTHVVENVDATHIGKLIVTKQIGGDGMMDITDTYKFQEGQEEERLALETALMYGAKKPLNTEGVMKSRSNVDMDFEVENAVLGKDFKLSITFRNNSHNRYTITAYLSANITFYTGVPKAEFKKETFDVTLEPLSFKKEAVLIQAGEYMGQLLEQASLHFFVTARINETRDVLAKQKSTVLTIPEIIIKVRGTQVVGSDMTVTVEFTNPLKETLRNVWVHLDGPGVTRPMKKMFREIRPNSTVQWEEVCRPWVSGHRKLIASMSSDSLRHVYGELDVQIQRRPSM
# [3] = biological target: T3, Protein-glutamine gamma-glutamyltransferase (Homo sapiens) (UniProt P21980); test: Inhibition of human transglutaminase 2 using ((benzyloxy)carbony l)-L-glutaminylglycine peptide substrate assessed as Kinh/Ki ratio by GDH coupled assay; summary of the method: as §1
# T3 sequence (whole entry): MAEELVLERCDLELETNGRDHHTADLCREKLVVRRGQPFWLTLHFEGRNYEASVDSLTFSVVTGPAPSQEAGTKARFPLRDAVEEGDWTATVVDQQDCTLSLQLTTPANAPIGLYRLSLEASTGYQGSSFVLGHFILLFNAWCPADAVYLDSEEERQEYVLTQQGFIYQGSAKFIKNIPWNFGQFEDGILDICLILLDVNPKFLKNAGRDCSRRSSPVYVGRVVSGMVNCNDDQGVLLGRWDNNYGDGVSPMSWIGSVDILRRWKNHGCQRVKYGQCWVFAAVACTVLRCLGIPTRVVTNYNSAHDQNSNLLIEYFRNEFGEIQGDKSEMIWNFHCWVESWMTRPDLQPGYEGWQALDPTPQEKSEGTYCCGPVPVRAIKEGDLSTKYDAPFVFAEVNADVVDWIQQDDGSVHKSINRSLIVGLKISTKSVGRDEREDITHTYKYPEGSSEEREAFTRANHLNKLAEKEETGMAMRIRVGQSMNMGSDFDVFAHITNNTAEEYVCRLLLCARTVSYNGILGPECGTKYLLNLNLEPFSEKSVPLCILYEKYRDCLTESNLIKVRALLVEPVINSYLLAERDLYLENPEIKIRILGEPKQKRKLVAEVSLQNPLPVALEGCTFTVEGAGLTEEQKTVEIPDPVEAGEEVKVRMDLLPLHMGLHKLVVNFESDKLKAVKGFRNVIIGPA
SMILES,Ratio [1],Ratio [2],Ratio [3]
O=C(NC[C@@H]1CC(Br)=NO1)[C@@H]1CCCN1C(=O)OCc1cnc2ccccc2c1,0.5,8.3,16.9
O=C(N[C@@H]1C[C@@H](C(=O)NC[C@@H]2CC(Br)=NO2)N(C(=O)OCc2cnc3ccccc3c2)C1)c1ccc(O)cc1,1.3,9.4,56.4
O=C(NC[C@@H]1CC(Br)=NO1)[C@@H]1C[C@@H](O)CN1C(=O)OCc1cnc2ccccc2c1,0.5,11.1,12.5
O=C(NC[C@@H]1CC(Br)=NO1)[C@@H]1C[C@@H](OCc2ccccc2)CN1C(=O)OCc1cnc2ccccc2c1,0.5,15.5,13.8
O=C(NC[C@@H]1CC(Br)=NO1)[C@@H]1C[C@@H](c2ccc(O)cc2)CN1C(=O)OCc1cnc2ccccc2c1,1.4,38.7,91.1
O=C(N[C@@H]1C[C@@H](C(=O)NC[C@@H]2CC(Br)=NO2)N(C(=O)OCc2cnc3ccccc3c2)C1)c1cccnc1,0.68,10.6,108
O=C(NC[C@@H]1CC(Br)=NO1)[C@@H]1C[C@H](F)CN1C(=O)OCc1cnc2ccccc2c1,0.43,7,13.4
O=C(NC[C@@H]1CC(Br)=NO1)[C@@H]1C[C@@H](c2ccccc2)CN1C(=O)OCc1cnc2ccccc2c1,1.5,25.4,48.6
